Measured values: publication PMC2882864 (Cancer research, 2010)

Key:
[1] = system: H460 NSCLC cell line; assay: Annexin V/PI flow cytometry cell viability; type: cell-based; details: H460, increasing concentrations, 48 hours
[2] = system: peripheral blood mononuclear cells (PBMCs); assay: Cytotoxicity in freshly isolated PBMCs; type: cell-based; details: freshly isolated non-cancerous cells, data not shown
[3] = system: RPA foci / DNA-PKcs phosphorylation; assay: Etoposide-induced RPA foci and DNA-PKcs serine 2056 phosphorylation; type: cell-based; details: co-treatment with etoposide
[4] = system: Xeroderma Pigmentosum Group A protein (XPA); assay: XPA DNA binding in an ELISA format; details: data not shown
[5] = system: H460 cells; assay: Cell cycle distribution; type: cell-based
Summary of the method: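 H460 cells arrested with 0.8 µg/mL nocodazole for 12 h, washed, then given vehicle or 100 µM test compound for 4, 8 or 12 h; asynchronous cells treated 3 h. 10 µM BrdU added for final 2 h (released) or final hour (asynchronous). Fixed in 70% EtOH; PI 1 µg/mL with RNaseA; DNA denatured in 2 M HCl; anti-BrdU then AlexaFluor 488 secondary; FL2-A (PI) and FL1 (BrdU) flow read-out.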

[6] = target: Human RPA (Homo sapiens, UniProt P27694); assay: EMSA of RPA binding to 5'-32P-labeled 34-base ssDNA; details: for inhibition of RPA DNA binding in vitro (in words): EMSA
Summary of the method: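 Purified human RPA (25 nM) with 25 nM 5'-32P-labelled 34-base DNA in 20 µL reactions; test compound dissolved in DMSO. Bound and free DNA were resolved by electrophoretic mobility shift.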

[7] = system: H460 cells; assay: Combination index analysis with cisplatin or etoposide; type: cell-based; details: H460, 48 hours, all fractions of cells affected
Summary of the method: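 H460 cells plated at 1 × 10⁴ cells/cm² for 24 h, then treated concurrently with increasing concentrations of cisplatin or etoposide plus test compound (DMSO stock) for 48 h. Adherent and non-adherent cells were collected and stained with annexin V-FITC/PI, then read by flow cytometry. The combination index was derived by Chou–Talalay analysis across fractions of cells affected.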

[8] = system: RPA in H460 cells; assay: Indirect immunofluorescence of RPA p34; type: cell-based; details: H460, 50 µM, 3 hours, versus vehicle
Summary of the method: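 H460 cells on chamber slides got test compound or vehicle for 3 h. They were fixed in 4% paraformaldehyde (25 °C, 3 min) and permeabilised in 0.2% Triton X-100 (2 min, 4 °C), then blocked in 15% FBS for 1 h. Staining: anti-RPA p34 (1:500, 1 h), Alexa Fluor-594 anti-mouse (1:300, 1 h), then 300 nM DAPI. Imaged by fluorescence microscopy; staining quantified by image analysis.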

Sequence of Human RPA (P27694 whole entry): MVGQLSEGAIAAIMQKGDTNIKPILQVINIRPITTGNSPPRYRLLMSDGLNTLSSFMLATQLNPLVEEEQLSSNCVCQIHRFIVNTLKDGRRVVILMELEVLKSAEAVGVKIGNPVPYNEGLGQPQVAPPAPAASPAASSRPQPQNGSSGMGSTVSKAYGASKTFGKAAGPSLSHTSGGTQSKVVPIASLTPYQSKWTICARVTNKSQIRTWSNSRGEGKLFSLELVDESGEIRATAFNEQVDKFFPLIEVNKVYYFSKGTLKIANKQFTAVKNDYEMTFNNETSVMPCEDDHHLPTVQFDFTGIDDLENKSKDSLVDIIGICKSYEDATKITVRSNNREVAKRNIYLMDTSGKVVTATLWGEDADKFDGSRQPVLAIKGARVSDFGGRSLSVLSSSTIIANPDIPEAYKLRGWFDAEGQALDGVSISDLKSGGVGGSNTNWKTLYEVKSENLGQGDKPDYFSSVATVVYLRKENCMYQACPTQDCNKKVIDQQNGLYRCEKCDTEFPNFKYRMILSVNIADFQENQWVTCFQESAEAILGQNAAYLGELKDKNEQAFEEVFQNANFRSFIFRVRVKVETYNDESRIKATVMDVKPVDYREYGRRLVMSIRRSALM
Sequence of Human RPA (P15927 whole entry partner): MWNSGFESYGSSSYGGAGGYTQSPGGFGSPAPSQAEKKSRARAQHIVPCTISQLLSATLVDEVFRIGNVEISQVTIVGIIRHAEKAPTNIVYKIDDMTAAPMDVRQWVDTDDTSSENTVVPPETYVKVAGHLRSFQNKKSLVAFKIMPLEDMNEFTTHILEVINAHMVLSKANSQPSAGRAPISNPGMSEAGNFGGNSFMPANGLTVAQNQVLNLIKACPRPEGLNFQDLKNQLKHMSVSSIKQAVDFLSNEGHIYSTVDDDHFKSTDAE
Sequence of Human RPA (P35244 whole entry partner): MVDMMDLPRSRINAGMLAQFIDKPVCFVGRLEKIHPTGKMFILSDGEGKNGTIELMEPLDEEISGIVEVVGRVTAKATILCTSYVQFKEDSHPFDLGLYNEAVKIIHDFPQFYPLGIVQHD

Row | SMILES | PI staining (membrane integrity) [1] | annexin V staining (apoptosis) [1] | cytotoxic activity in PBMCs [2] | etoposide-induced RPA foci and DNA-PKcs phosphorylation on co-treatment [3] | effect on XPA binding [4] | BrdU incorporation after release from nocodazole arrest ([5]; H460, 100 µM, 10 µM BrdU final 2 hours) | S-phase entry after release from nocodazole G2 arrest ([5]; H460, 100 µM, 12 hours post release) | BrdU incorporation in asynchronous cells ([5]; H460, 3 hours treatment, BrdU final hour) | cell cycle distribution ([5]; H460, 48 hours) | competition of RPA from pre-bound DNA ([6]; data not shown) | interaction with etoposide (combination index analysis) [7] | intensity of RPA staining [8] | inhibition of RPA DNA binding in vitro (in words) [6]
1 | CCOc1ccc2cc(C3CC(c4ccc(Br)cc4)=NN3C(=O)CCC(=O)O)c(Cl)nc2c1 (centres unmarked) [TDRL-505] | concentration dependent increase | Minimal annexin V staining | minimal cytotoxic activity | slight increase | no inhibitory activity was observed | no BrdU incorporation was observed | did not enter S-phase | small but distinct differences | increase in the proportion of cells in G1-phase | unable to compete RPA away from DNA | synergistic activity | decrease in the intensity of RPA staining | –
2 | CCN(CC)c1ccc(C2CC(c3ccc(Br)cc3)=NN2C(=O)CCC(=O)O)cc1 (centres unmarked) [TDRL-518] | – | – | – | – | – | – | – | – | – | – | – | – | no inhibition
3 | COc1ccc(-c2nn(-c3ccccc3)cc2C2CC(c3ccc(Br)cc3)=NN2C(=O)CCC(=O)O)cc1 (centres unmarked) [TDRL-523] | – | – | – | – | – | – | – | – | – | – | – | – | modest in vitro RPA inhibition
